Assays:
[1] = molecular target: Dual specificity tyrosine-phosphorylation-regulated kinase 1A (Homo sapiens) (UniProt Q13627); test: Inhibition of N-terminal His-tagged human Dyrk1A (126 to 490 residues) expressed in Escherichia coli BL21 (DE3) cells at 1 uM using Woodtide as substrate assessed as remaining enzyme activity after 10 mins in presence of [gamma-32P]-ATP by microbeta scintillation counting method
Outline: (§1)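 Recombinant DYRK1A kinase assay with Woodtide as the peptide substrate and ATP at 100 μM. Each compound was tested at two concentrations, 1 μM and 10 μM. Results are given as the percentage of DYRK1A activity remaining relative to the uninhibited enzyme.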

[2] = molecular target: Dual specificity tyrosine-phosphorylation-regulated kinase 1A (Homo sapiens) (UniProt Q13627); test: Inhibition of N-terminal His-tagged human Dyrk1A (126 to 490 residues) expressed in Escherichia coli BL21 (DE3) cells at 10 uM using Woodtide as substrate assessed as remaining enzyme activity after 10 mins in presence of [gamma-32P]-ATP by microbeta scintillation counting method; outline: as §1

SMILES | Activity [1] | Activity [2]
Nc1nc2ccc(-c3ccc(O)cc3)cc2n1-c1ccc(O)cc1 | 74% | 43%
Oc1ccc(-c2ccnc(-c3cc(-c4ccc(O)cc4)ccn3)c2)cc1 | 90% | 83%
CC(=O)Nc1nc2ccc(-c3ccc(O)cc3)cc2n1-c1ccc(O)cc1 | 106% | 107%
Oc1ccc(-c2cnc3nccc(-c4ccc(O)cc4)c3c2)cc1 | 67% | 30%
Oc1ccc(-c2cnc3[nH]cc(-c4ccc(O)cc4)c3c2)cc1 | 3.3% | 3.3%
O=C(Nc1ccc(O)cc1)c1cncc2nnc(-c3ccc(O)cc3)n12 | 99% | 99%
Oc1ccc(-c2nc[nH]c2-c2ccc(O)cc2)cc1 | 100% | 79%
Oc1ccc(-c2ccc(-c3cc(-c4ccc(O)cc4)n[nH]3)nc2)cc1 | 110% | 98%
O=C(Nc1cccc(O)c1)c1cncc2nnc(-c3ccc(O)cc3)n12 | 104% | 102%
Oc1ccc(-c2nnc3cncc(OCCc4cccc(O)c4)n23)cc1 | 94% | 91%
Oc1ccc(-c2ccnc(-c3cc(-c4ccc(O)cc4)n[nH]3)c2)cc1 | 64% | 9%
Oc1ccc2c(c1)CNc1cc(O)ccc1N2 | 104% | 113%
Oc1ccc(CCOc2cncc3nnc(-c4ccc(O)cc4)n23)cc1 | 94% | 99%
